From article PMC4562428 (Bioorganic & medicinal chemistry, 2015)
Where a name gives a salt, the structure may show the parent alone. Read-outs that look alike come from different tables or passages of the source.

Experiments:
SERT = SERT (Rattus norvegicus, UniProt P31652); test: [3H]5-HT release at SERT in rat brain synaptosomes; format: biochemical
How it was run: (§1)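 Rat synaptosomes in 1 μM reserpine (brain minus caudate/cerebellum for SERT and NET; caudate for DAT), preloaded 1 h in Krebs-phosphate with 5 nM [3H]5-HT (SERT) or 9 nM [3H]MPP+ (NET, DAT). Blockers of competing transporters were included. Test compound was run as 8-point curves from 10 to 10,000 nM, in triplicate on three occasions. Filtration and scintillation counting; EC50 from non-linear regression.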

DAT = DAT (Rattus norvegicus, UniProt P23977); test: [3H]MPP+ release at DAT in rat caudate synaptosomes; format: biochemical
NET = NET (Rattus norvegicus, UniProt Q63380); test: [3H]MPP+ release at NET in rat brain synaptosomes; format: biochemical
SERT, DAT, and NET = format: biochemical, rat; conditions: SERT versus DAT and NET
How it was run: as §1

[1] = cited from earlier work; for MDMA-like effects in humans: human
[2] = S(+) versus R(−) isomer of EDMA

Sequence of SERT (P31652 whole entry): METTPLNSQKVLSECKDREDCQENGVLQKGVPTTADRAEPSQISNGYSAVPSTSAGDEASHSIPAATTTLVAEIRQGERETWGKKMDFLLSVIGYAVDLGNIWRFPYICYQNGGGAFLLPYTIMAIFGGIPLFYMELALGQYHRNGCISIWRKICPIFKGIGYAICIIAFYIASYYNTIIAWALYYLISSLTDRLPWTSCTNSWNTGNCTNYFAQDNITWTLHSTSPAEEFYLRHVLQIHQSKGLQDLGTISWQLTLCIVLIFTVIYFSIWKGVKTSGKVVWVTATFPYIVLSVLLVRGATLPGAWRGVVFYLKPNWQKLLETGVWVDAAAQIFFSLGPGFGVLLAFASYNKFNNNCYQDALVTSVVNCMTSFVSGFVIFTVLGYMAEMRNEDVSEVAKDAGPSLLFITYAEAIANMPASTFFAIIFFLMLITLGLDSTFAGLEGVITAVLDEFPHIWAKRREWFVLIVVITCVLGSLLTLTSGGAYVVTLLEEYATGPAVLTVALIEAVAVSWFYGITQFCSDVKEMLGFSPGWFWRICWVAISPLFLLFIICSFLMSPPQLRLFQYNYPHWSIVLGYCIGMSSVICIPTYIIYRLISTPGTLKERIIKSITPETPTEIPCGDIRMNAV
Sequence of DAT (P23977 whole entry): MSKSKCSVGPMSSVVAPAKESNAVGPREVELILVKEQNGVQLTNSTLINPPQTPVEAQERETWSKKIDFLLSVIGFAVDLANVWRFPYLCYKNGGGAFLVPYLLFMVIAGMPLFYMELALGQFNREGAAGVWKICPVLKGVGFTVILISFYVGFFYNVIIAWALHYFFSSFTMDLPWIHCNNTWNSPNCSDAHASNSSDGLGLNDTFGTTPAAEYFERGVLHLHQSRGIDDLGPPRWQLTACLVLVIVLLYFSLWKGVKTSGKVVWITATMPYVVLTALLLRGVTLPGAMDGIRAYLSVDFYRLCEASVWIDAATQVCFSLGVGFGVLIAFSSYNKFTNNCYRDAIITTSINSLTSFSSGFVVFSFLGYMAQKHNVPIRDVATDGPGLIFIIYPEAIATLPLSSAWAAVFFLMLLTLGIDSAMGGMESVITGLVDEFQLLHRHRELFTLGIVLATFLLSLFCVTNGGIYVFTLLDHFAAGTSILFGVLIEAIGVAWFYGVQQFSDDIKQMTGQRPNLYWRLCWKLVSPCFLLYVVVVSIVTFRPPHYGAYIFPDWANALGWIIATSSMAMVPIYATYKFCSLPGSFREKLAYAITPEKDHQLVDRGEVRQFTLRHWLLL
Sequence of NET (Q63380 1-617): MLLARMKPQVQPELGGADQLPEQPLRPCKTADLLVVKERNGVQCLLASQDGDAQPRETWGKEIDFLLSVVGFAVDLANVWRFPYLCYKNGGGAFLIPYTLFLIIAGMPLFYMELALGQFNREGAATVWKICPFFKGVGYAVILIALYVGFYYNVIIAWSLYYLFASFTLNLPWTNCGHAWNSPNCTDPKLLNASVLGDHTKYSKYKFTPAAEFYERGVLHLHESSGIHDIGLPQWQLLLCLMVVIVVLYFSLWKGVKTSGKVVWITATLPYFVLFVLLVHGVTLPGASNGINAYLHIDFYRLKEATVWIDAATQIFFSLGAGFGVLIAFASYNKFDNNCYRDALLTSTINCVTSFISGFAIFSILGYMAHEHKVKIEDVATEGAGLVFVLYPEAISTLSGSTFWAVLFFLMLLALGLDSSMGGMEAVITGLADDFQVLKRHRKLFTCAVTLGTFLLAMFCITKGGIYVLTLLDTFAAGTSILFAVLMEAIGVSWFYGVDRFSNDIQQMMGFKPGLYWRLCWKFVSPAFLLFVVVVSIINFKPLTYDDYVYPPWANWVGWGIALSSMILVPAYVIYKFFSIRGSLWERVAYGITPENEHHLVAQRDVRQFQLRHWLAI

CNC(C)Cc1ccc2c(c1)OCCO2 (racemic) [(±)EDMA (3), (±)-1-(3,4-Ethylenedioxyphenyl)-N-methyl-2-aminopropane hydrochloride]
release potency at SERT relative to potency at DAT (SERT; SERT versus DAT): approximately six times | release potency at SERT relative to potency at NET (SERT; SERT versus NET): three times | potency as releaser at SERT relative to (±)MDMA (1) (SERT; compared with (±)MDMA (1)): approximately half the potency | fold less potent than (±)MDMA (1) as releaser at DAT (DAT; compared with (±)MDMA (1)): 8 fold | fold less potent than (±)MDMA (1) as releaser at NET (NET; compared with (±)MDMA (1)): 4.5 fold | transporter selectivity as releaser (SERT, DAT, and NET): slightly more selective for SERT over DAT and NET | MDMA-like effects in humans ([1]; 200 mg): fails to produce similar effects | MDMA-like effects in humans ([1]; 250 mg): threshold

CNC(C)Cc1ccc2c(c1)OCO2 (racemic) [(±)MDMA (1), N-methyl-(3,4-methylenedioxyphenyl)-2-aminopropane, reference compound]
transporter selectivity as releaser (SERT, DAT, and NET): nearly equipotent | behaviorally active total human dose ([1]; p.o.): 80 to 150 mg

CN[C@H](C)Cc1ccc2c(c1)OCCO2 [R(−)EDMA [(R)3], R(−)1-(3,4-Ethylenedioxyphenyl)-N-methyl-2-aminopropane hydrochloride]
transporter selectivity as releaser (SERT, DAT, and NET): more SERT-selective

CN[C@@H](C)Cc1ccc2c(c1)OCCO2 [S(+)EDMA [(S)3], S(+)1-(3,4-Ethylenedioxyphenyl)-N-methyl-2-aminopropane hydrochloride]
fold more potent than R(−) enantiomer at SERT (SERT; [2]): about 6 fold | fold more potent than R(−) enantiomer at DAT (DAT; [2]): 50 fold | fold more potent than R(−) enantiomer at NET (NET; [2]): 8 fold
